Laboratory results as given in ChEMBL document CHEMBL2176873, “α-1-C-butyl-1,4-dideoxy-1,4-imino-l-arabinitol as a second-generation iminosugar-based oral α-glucosidase inhibitor for improving postprandial hyperglycemia” (J Med Chem, 2012).
The source made the active and inactive calls. The calls are words filed in the database; no cut-off is given here.

Experiments:
[1] = molecular target: T1, Sucrase-isomaltase, intestinal (Rattus norvegicus, UniProt P23739); assay: Inhibition of rat intestinal sucrase using sucrose as substrate
T1 sequence (P23739 1-1013 limits assumed): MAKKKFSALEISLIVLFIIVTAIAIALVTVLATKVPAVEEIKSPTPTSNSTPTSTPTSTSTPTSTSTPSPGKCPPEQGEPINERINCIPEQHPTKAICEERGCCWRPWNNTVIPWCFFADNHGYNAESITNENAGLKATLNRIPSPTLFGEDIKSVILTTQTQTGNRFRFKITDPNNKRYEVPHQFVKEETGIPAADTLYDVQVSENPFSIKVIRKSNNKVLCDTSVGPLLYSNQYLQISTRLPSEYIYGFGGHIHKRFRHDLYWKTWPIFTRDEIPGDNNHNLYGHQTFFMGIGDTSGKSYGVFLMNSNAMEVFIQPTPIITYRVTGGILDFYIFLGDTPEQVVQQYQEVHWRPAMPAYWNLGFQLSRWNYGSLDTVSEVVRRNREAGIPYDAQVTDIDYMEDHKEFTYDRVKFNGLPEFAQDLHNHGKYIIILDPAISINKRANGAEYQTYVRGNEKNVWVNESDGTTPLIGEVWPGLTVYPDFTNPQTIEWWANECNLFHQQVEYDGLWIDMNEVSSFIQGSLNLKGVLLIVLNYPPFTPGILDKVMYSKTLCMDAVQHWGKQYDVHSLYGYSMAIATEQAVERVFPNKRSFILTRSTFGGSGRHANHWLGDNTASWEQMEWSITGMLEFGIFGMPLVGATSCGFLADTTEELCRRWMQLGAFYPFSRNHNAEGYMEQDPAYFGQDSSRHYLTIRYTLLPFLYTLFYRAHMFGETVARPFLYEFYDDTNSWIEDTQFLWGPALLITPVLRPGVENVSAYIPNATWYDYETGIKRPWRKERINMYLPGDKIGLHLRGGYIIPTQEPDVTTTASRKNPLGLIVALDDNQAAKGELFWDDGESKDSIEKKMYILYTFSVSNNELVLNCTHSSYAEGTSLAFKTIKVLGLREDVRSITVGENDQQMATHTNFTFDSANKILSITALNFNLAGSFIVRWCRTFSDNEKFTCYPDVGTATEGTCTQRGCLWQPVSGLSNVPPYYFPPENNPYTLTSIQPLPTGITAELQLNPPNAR
T1 sequence (P23739 1014-1841 limits assumed): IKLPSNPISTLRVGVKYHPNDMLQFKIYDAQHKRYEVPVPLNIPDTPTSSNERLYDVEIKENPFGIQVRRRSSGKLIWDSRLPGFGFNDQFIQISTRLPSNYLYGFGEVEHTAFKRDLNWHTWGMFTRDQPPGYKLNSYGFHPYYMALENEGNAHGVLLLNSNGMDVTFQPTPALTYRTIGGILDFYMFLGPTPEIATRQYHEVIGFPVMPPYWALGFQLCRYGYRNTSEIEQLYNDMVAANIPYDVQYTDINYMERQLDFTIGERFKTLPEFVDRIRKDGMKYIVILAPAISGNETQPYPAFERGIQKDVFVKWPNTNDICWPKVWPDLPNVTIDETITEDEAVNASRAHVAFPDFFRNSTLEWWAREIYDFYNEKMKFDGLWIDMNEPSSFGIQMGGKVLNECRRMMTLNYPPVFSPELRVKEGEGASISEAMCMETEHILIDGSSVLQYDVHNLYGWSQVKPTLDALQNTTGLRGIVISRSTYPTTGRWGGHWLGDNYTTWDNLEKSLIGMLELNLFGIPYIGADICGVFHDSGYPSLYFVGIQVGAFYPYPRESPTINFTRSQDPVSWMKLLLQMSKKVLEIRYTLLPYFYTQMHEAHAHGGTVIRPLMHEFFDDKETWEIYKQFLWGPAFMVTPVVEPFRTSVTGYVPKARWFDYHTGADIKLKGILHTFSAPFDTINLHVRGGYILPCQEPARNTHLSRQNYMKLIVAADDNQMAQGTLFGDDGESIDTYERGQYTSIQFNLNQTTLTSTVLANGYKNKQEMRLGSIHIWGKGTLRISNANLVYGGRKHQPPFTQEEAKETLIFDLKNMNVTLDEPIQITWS

[2] = molecular target: T1, Sucrase-isomaltase, intestinal; assay: Inhibition of rat intestinal isomaltase […] as substrate
[3] = molecular target: T2, Trehalase (Rattus norvegicus, UniProt O70282); assay: Inhibition of rat intestinal trehalase
T2 sequence (O70282 whole entry): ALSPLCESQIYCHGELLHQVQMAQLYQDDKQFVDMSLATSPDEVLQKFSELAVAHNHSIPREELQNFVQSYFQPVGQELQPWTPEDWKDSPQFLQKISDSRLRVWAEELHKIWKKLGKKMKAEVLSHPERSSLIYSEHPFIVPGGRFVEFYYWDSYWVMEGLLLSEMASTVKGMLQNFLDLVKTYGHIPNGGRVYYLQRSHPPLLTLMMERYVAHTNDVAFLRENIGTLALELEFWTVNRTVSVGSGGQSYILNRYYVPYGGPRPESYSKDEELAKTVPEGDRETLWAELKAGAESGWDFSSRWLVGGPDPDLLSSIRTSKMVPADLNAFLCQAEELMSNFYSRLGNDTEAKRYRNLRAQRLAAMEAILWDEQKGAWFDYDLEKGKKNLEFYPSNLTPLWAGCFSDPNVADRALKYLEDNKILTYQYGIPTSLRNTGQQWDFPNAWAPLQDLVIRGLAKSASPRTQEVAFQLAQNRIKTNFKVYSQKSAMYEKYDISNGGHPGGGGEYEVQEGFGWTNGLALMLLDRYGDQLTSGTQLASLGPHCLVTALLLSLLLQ

[4] = molecular target: T3, Beta-galactosidase (Bos taurus) (UniProt Q58D55); assay: Inhibition of bovine liver beta-galactosidase at 1000 uM
T3 sequence (whole entry): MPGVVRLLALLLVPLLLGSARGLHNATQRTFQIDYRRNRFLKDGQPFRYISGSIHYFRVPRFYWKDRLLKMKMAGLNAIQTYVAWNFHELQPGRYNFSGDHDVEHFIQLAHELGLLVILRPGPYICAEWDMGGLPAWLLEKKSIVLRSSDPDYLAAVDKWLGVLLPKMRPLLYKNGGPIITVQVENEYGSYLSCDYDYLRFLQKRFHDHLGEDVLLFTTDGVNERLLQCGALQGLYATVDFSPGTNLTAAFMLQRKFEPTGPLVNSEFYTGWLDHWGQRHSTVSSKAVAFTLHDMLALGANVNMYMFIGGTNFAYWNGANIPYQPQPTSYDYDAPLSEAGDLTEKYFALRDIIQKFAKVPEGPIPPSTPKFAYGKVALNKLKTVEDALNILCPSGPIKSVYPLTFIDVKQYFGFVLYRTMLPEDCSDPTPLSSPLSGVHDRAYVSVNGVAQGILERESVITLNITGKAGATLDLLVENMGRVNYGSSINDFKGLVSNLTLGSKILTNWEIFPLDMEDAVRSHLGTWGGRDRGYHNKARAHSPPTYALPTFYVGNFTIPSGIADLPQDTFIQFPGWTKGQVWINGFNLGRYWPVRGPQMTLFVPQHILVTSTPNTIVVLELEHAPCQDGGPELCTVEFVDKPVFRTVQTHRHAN

[5] = molecular target: T4, Uncharacterized protein (Sus scrofa, UniProt I3LIR5); assay: Inhibition of porcine kidney trehalase
T4 sequence (I3LIR5 whole entry): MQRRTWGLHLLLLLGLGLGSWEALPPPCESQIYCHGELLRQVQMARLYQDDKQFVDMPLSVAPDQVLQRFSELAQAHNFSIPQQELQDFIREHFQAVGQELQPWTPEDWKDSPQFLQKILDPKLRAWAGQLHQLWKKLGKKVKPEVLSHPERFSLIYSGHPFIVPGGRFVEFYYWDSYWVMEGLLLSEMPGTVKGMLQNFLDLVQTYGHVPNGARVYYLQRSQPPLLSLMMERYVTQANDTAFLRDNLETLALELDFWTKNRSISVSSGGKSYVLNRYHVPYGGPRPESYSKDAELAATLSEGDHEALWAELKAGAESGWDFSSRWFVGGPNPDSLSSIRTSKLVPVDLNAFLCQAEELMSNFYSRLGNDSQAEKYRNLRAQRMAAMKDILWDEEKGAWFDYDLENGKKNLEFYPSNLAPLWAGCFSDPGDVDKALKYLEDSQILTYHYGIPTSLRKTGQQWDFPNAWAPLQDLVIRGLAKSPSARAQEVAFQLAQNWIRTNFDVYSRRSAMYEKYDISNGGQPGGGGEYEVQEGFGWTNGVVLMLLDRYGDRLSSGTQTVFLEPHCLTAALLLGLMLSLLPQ

[6] = species: Rattus norvegicus; assay: Inhibition of rat intestinal cellobiase using cellobiose as substrate at 1000 uM
Summary of the method: (§1)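 Rat small-intestine brush border membrane preparation, assayed at pH 5.8 with the matching disaccharide as substrate (maltose at 25 mM). Incubation for 10–30 min at 37 °C, stopped by heating at 100 °C for 3 min and centrifuged. Released D-glucose in the supernatant was measured by glucose reagent absorbance at 505 nm.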

[7] = molecular target: T5, Glucosylceramidase (Bos taurus) (UniProt Q2KHZ8); assay: Inhibition of bovine liver beta-glucosidase at 1000 uM
T5 sequence (whole entry): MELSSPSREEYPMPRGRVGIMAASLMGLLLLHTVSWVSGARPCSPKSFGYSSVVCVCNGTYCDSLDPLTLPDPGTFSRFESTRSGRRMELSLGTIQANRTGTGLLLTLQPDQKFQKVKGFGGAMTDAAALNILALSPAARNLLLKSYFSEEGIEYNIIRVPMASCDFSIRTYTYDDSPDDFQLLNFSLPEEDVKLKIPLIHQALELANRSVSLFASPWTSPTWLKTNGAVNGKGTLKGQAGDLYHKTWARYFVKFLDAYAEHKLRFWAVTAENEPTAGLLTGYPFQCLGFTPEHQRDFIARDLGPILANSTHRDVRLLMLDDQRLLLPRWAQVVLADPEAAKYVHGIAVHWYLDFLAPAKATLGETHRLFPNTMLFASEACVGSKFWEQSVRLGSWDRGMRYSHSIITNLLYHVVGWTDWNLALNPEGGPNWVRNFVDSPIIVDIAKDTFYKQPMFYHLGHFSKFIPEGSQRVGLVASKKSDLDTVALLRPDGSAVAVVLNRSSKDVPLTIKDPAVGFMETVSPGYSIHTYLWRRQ

[8] = test system: Mus musculus; assay: Antihyperglycemic activity in overnight fasted ddY mouse assessed as decrease in blood glucose level at 0.5 mg/kg administered via stomach tube after 60 mins by sucrose loading test relative to control; assay type: functional; parameters: scale not given: the % may be the effect or the level left
Summary of the method: (§2)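 Male ddY mice received maltose or sucrose (2.5 g/kg) with inhibitor in 0.9% NaCl by stomach tube; controls got saline only. Tail-vein blood glucose was read with a portable meter at 0, 15, 30, 60 and 120 min after loading.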

[9] = molecular target: T6, Uncharacterized protein (Sus scrofa) (UniProt I3LIR5); assay: Inhibition of porcine kidney trehalase at 1000 uM
T6 sequence (whole entry): T4 sequence (I3LIR5 whole entry)

[10] = test system: Mus musculus; assay: Antihyperglycemic activity in overnight fasted ddY mouse assessed as decrease in blood glucose level at 0.25 mg/kg administered via stomach tube measured at 15 to 30 mins by maltose loading test relative to control; assay type: functional; parameters: scale not given: the % may be the effect or the level left; summary of the method: as §2
[11] = molecular target: T7, Trehalase (Rattus norvegicus) (UniProt O70282); assay: Inhibition of rat intestinal trehalase at 1000 uM
T7 sequence (whole entry): T2 sequence (O70282 whole entry)

[12] = test system: Mus musculus; assay: Antihyperglycemic activity in overnight fasted ddY mouse assessed as decrease in blood glucose level at 0.25 mg/kg administered via stomach tube measured at 60 to 120 mins by maltose loading test relative to control; assay type: functional, organism-based; parameters: dose 0.25 mg/kg; summary of the method: as §2
[13] = molecular target: T8, Lysosomal acid glucosylceramidase (Homo sapiens) (UniProt P04062); assay: Inhibition of human beta-glucocerebrosidase at 1000 uM
T8 sequence (whole entry): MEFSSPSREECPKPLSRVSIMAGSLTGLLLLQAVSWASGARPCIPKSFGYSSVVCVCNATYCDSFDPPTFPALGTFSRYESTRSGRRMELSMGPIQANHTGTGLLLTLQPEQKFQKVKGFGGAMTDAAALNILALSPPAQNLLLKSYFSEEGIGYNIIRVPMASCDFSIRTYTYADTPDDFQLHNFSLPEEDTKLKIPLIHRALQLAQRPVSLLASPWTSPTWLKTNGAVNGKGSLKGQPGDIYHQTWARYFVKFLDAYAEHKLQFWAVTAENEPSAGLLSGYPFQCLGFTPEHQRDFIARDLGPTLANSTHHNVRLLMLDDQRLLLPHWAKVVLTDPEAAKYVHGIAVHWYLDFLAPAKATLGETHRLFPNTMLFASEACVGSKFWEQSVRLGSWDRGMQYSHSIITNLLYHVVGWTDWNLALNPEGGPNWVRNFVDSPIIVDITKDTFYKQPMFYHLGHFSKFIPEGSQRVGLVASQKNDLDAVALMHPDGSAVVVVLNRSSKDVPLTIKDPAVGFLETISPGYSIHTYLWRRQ

[14] = molecular target: Lysosomal alpha-glucosidase (Homo sapiens) (UniProt P10253); assay: Inhibition of alpha-glucosidase in human HepG2 cells assessed as increase in expression of immature high mannose type N-linked oligosachcharides at 500 uM after 48 hrs by MALDI-TOF MS analysis relative to untreated control; assay type: cell-based
Summary of the method: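 HepG2 cells were grown in low-glucose DMEM with 10% FCS at 37 °C, 5% CO2, and treated 48 h with 500 μM compound. Homogenates in 0.5% Triton X-100 were DTT-reduced, alkylated with iodoacetamide, trypsinized and PNGase F-released (37 °C, 16 h). Glycans were captured on hydrazide beads, methyl-esterified, released as aoWR derivatives, and profiled by MALDI-TOF MS; proportions were compared with untreated cells.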

[15] = test system: Mus musculus; assay: Antihyperglycemic activity in overnight fasted ddY mouse assessed as decrease in blood glucose level at 0.1 mg/kg administered via stomach tube after 60 mins by sucrose loading test relative to control; assay type: functional; parameters: scale not given: the % may be the effect or the level left; summary of the method: as §2
[16] = test system: Maltase-glucoamylase, intestinal (Rattus norvegicus); assay: Inhibition of rat intestinal maltase using moltose as substrate at 1000 uM
[17] = molecular target: Sucrase-isomaltase, intestinal (Rattus norvegicus) (UniProt P23739); assay: Inhibition of rat intestinal isomaltase […] as substrate at 1000 uM; summary of the method: as §1
Sucrase-isomaltase, intestinal (Rattus norvegicus), sequence (P23739 1-1013 limits assumed): as the sequence (P23739 1-1013 limits assumed) above
Sucrase-isomaltase, intestinal (Rattus norvegicus), sequence (P23739 1014-1841 limits assumed): as the sequence (P23739 1014-1841 limits assumed) above

[18] = molecular target: Sucrase-isomaltase, intestinal (Rattus norvegicus) (UniProt P23739); assay: Inhibition of rat intestinal sucrase using sucrose as substrate at 1000 uM; summary of the method: as §1
[19] = molecular target: Lactase/phlorizin hydrolase (Rattus norvegicus) (UniProt Q02401); assay: Inhibition of rat intestinal lactase using lactose as substrate at 1000 uM
Lactase/phlorizin hydrolase (Rattus norvegicus), sequence (Q02401 868-1928 limits assumed): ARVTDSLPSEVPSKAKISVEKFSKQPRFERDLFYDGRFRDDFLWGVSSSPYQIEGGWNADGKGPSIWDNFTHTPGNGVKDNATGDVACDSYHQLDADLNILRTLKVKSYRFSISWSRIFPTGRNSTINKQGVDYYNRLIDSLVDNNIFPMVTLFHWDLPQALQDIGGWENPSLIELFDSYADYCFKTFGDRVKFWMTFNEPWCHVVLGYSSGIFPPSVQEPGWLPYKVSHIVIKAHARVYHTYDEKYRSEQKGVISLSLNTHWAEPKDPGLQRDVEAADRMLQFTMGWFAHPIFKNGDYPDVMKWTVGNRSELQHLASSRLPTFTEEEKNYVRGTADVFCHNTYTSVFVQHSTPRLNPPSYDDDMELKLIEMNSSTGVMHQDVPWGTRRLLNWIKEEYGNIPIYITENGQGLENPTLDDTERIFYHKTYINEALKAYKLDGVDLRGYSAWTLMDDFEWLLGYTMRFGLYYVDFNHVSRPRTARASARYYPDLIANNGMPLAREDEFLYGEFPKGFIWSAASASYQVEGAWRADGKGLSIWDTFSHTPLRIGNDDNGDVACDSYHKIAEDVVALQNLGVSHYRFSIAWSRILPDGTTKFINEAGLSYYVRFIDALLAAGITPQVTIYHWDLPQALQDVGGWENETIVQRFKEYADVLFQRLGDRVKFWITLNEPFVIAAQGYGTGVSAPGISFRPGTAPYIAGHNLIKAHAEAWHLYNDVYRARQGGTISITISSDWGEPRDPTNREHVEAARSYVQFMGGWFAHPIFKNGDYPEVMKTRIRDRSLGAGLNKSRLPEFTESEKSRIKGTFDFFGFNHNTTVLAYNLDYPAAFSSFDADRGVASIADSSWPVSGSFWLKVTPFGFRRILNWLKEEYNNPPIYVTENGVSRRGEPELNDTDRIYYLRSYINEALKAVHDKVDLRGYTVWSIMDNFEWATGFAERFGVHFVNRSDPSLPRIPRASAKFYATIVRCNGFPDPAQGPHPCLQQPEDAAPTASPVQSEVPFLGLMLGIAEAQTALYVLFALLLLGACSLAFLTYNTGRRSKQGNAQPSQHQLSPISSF

[20] = molecular target: Lactase/phlorizin hydrolase (Rattus norvegicus, UniProt Q02401); assay: Inhibition of rat intestinal lactase using lactose as substrate
Lactase/phlorizin hydrolase, sequence (Q02401 868-1928 limits assumed): as above

| SMILES | IC50 [1] [µM] | IC50 [2] [µM] | inhibition [4] [%] | inhibition [6] [%] | inhibition [7] [%] | inhibition [13] [%] | also measured |
| --- | --- | --- | --- | --- | --- | --- | --- |
| OC[C@@H]1N[C@@H](CCCCc2ccccc2)[C@H](O)[C@H]1O | 0.31 | 14 | – | – | – | – | – |
| CCCC[C@@H]1[C@@H](O)[C@H](CCCC)N[C@H]1CO | – | – | – | – | – | – | inhibition [16]: < 50%; inhibition [17]: < 50%; inhibition [18]: < 50% |
| C[C@@]1(CO)NC[C@H](O)[C@H]1O | 0.66 | – | – | – | – | – | – |
| OC[C@@H]1NC[C@H](O)[C@H]1O | – | – | < 50 | < 50 | < 50 | < 50 | IC50 [3]: 75 µM; IC50 [20]: 415 µM; IC50 [5]: 131 µM |

Second part, led by results:

| IC50 [1] [µM] | IC50 [2] [µM] | inhibition [4] [%] | inhibition [6] [%] | inhibition [7] [%] | inhibition [13] [%] | SMILES | also measured |
| --- | --- | --- | --- | --- | --- | --- | --- |
| – | – | < 50 | < 50 | < 50 | – | CCCCN1C[C@H](O)[C@@H](O)[C@H](O)[C@H]1CO | IC50 [3]: 38 µM; IC50 [5]: 36 µM |
| – | – | < 50 | < 50 | < 50 | < 50 | CCCC[C@@H]1N[C@@H](CO)[C@H](O)[C@H]1O | Activity [8]: 69.2%; inhibition [9]: < 50%; Activity [10]: 43.9%; inhibition [11]: < 50%; Activity [12]: inactive; inhibition [14]: inactive; Activity [15]: 49.1% |
| 73 | 54 | < 50 | < 50 | < 50 | < 50 | CCCCN1C[C@H](O)[C@@H](O)[C@@H]1CO | inhibition [9]: < 50%; inhibition [11]: < 50%; inhibition [19]: < 50% |
| 5.7 | 773 | – | – | – | – | CCC[C@@H](O)[C@@H]1N[C@@H](CO)[C@H](O)[C@H]1O | – |
